FXN GAA850 act = FXN promoter activators, primary screen, cell-based, luciferase luminescence, HEK293 lucGAA850. HEK293 lucGAA850 FXN promoter luciferase reporter, 24 h; percent of 10 µM SAHA response. activation, % at 6 µM. 360,000 compounds, 0.56% hits;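 active = activation above the average of all compounds screened plus 3 SD, cutoff fixed separately per campaign, cut at about 7.5% in these data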;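 also: 0% = DMSO wells and 100% = 10 µM SAHA wells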
AHR activator = AHR activators, primary screen, cell-based, luminescence, luciferase reporter, human. activation, % at 5 µM. AHR-responsive luciferase reporter cells. Aryl hydrocarbon receptor (Homo sapiens), P35869. 320,000 compounds, 2.5% hits; in the data active = activation above about 47%;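 also: 0% = vehicle wells and 100% = reference agonist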
STAT3 act-1 = IL-6 driven STAT3 reporter potentiators, primary screen, U3A cells, luciferase, luminescence, MLSCN library | 190,000 compounds, 0.91% hits | AID 871, 2007 | activation (% of control), % at 5.6 µM | IL-6 STAT3-luciferase reporter; 100% = signal with IL-6 EC80 alone;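 active = activation above the screen-wide mean of compound activation plus 3 SD, cut at about 130% in these data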;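 also: 0% = background luminescence of wells with medium and substrate only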
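Assay system – human STAT1-deficient U3A cells with stable STAT3-luciferase reporter · Also added – IL-6 (33 ng/mL) · Schedule – compound 1 h, then IL-6 6 h at 37 °C · Technique – reporter luminescence signal · Evaluation – % activation versus median of IL-6-stimulated wells · Benchmarks – IL-6-only wells as 100% reference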
ABCB6 inh 2 = ABCB6 transporter inhibitors, primary screen, K562-ABCB6 cells, flow cytometry, MLPCN library; ATP-binding cassette sub-family B member 6 (Homo sapiens), Q9NP58; K562-ABCB6 porphyrin accumulation, 1 h; hits give low values; fluorescence ratio to DMSO, % at 10 µM; 360,000 compounds, 0.19% hits;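 active = fluorescence ratio to DMSO below 75%, the collection mean minus 3 SD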;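 also: signal is porphyrin accumulated inside mitochondria; 100% equals median channel fluorescence of DMSO control wells; lower ratio means ABCB6 inhibition with less porphyrin fluorescence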
Target sequence (Q9NP58 whole entry, looked up): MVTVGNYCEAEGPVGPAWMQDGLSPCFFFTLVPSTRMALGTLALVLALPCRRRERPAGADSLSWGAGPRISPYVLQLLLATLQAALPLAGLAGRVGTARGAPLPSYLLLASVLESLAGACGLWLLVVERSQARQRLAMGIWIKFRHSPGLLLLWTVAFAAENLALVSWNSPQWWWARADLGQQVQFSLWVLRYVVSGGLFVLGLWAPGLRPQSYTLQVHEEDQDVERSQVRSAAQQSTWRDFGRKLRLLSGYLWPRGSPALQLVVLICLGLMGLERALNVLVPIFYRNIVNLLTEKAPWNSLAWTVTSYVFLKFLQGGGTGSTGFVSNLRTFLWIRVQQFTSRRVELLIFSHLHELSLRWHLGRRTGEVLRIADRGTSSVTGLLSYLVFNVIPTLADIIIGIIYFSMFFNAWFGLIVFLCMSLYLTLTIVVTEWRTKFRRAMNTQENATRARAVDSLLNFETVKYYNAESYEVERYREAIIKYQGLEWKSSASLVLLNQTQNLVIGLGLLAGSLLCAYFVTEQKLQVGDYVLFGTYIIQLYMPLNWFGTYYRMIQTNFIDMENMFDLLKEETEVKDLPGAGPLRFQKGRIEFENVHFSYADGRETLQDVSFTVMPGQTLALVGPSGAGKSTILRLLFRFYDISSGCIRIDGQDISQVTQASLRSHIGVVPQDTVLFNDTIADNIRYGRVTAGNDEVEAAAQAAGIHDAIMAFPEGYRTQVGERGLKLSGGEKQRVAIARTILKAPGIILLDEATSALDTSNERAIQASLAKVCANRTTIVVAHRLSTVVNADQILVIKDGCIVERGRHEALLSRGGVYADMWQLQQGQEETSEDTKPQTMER
STAT3 act-2 = STAT3 reporter potentiators, retest of hits, confirmation, U3A cells, luciferase, luminescence. 1,200 compounds, 64% hits. shares compounds with STAT3 act-1. IL-6 potentiation; U3A cells lack STAT1; 100 means same as IL-6 alone. potentiation (% of control), % at 5.7 µM;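 active = percent activation of the STAT3 luciferase reporter above a set limit taken from the earlier primary screen, cut at about 130% in these data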;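 also: 0% = background signal of medium plus substrate and 100% = median of IL-6 with DMSO wells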
NFkB act 2 = NF-kB reporter activators in human cells, counter-screen for STAT3 activator project. shares compounds with STAT3 act-1. NF-kappaB reporter activation. activation (% of control), % at 5.7 µM. 1,200 compounds, 11% hits. AID 1309, 2008; in the data active = activation above about 120%;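 also: reporter induced by TNF-alpha stimulation; 100% = median of stimulated DMSO wells and 0% = no signal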
STAT1 act = STAT1 reporter activators, IFN-gamma induced, counter-screen for STAT3 activator project, cell-based, NIH 3T3, luciferase luminescence. shares compounds with STAT3 act-1. NIH 3T3 STAT1-luciferase reporter. activation (% of control), % at 5.7 µM. 1,200 compounds, 13% hits. AID 1318, 2008;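 active = activation above the solvent-only control well mean plus 3 SD, set per screening run, cut at about 120% in these data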;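 also: 100% = IFN-gamma with DMSO median signal so 100% means no change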
Starred values were filed as active, the others as inactive; i = inactive; x = not tested or not shown. Sampled rows, rich in hits. Any-hit rate of the full collection: about 3.3%.

SMILES	FXN GAA850 act	AHR activator	STAT3 act-1	ABCB6 inh 2	STAT3 act-2	NFkB act 2	STAT1 act
CS(=O)(=O)n1nc(-c2ccc(Cl)cc2)nc1SCc1ccccc1	4.8	11.9	105.8	102.0	x	x	x
Cc1cccc(NC(=O)c2ccc3nccnc3c2)c1C	0.9	-3.7	x	99.0	x	x	x
C=C(C)C(=O)Nc1nnc(-c2cccs2)s1	2.5	46.5	119.5	93.0	x	x	x
CC12CCC(=O)N1C(C(=O)Nc1ccc(F)cc1)CS2 (stereo not drawn)	-0.1	-1.9	x	95.0	x	x	x
COc1cccc(C(=O)NC(=S)Nc2ccccc2N2CCCC2)c1	-1.7	48.5*	147.2*	103.0	141.0*	106.3	92.8
CCN(CC(=O)Nc1ccccc1C(F)(F)F)C(=O)CCSc1ccc(F)cc1	0.7	-0.8	x	99.0	x	x	x
O=C(N/N=C/c1ccc(Br)cc1)c1ccccc1-n1cccc1	3.0	71.1*	148.4*	101.0	128.4	99.0	98.8
CCC(C)(C)n1nnnc1CN1CCc2ccccc21	-1.7	12.8	144.7*	106.0	126.2	105.3	103.3
CC1=NC(=O)C(N=Nc2cccc(O)c2)N1c1ccccc1 (stereo not drawn)	0.7	28.7	185.0*	107.0	186.7*	105.5	120.1
Cc1ccc(/C=N/NC(=O)c2ccc(Cn3cc([N+](=O)[O-])cn3)o2)cc1	4.3	30.9	106.5	97.0	x	x	x
CC1=NOC(=O)/C1=C\c1ccc(-c2ccc(Br)cc2)o1	3.0	x	136.4*	98.0	117.9	115.4	112.3
Cn1ccnc1SCC(=O)Nc1cc(F)ccc1F	0.2	20.1	x	98.0	x	x	x
O=C(c1cccc(C(F)(F)F)c1)c1c[nH]c(C(=O)NCCCN2CCOCC2)c1	1.3	1.1	104.3	96.0	x	x	x
CC(OC(=O)CN1C(=O)C2C3C=CC(C4CC34)C2C1=O)C(=O)c1ccccc1 (stereo not drawn)	-0.7	-0.3	x	105.0	x	x	x
C/C(=N\NC(=O)OC(C)(C)C)c1cccc([N+](=O)[O-])c1	2.3	11.0	109.8	107.0	x	x	x
COc1cccc(CC2(CO)CCCN(Cc3cc4ccccc4[nH]3)C2)c1 (stereo not drawn)	-1.8	15.4	147.8*	99.0	145.2*	100.0	88.9
N#C/C(=C(/O)COC(=O)CCc1ccc(S(=O)(=O)N2CCOCC2)cc1)c1nc2ccccc2[nH]1	2.7	16.1	149.3*	113.0	143.6*	102.0	86.2
CC1S/C(=C(\C#N)C(=O)NCc2ccco2)N(Cc2ccco2)C1=O (stereo not drawn)	-2.6	8.8	142.4*	98.0	130.4	103.9	95.4
CCC(=O)N=c1sc2cc(F)cc(F)c2n1C	3.2	12.1	140.1*	98.0	125.3	108.3	139.2*
O=C(CN1CCCc2ccccc21)NCCc1ccc(F)cc1	1.0	0.8	109.6	105.0	x	x	x
COc1ccc(OC)c(Nc2nc3nonc3nc2N2CCCCC2)c1	-0.7	0.4	163.2*	97.0	99.2	111.6	113.0
C/C(=N\NC(=O)c1ccc(F)cc1)c1ccc(NC(=O)Cc2ccccc2)cc1	0.5	12.6	x	100.0	x	x	x
Clc1ccc(/C=N/Nc2nnc(Cl)c3ccccc23)cc1	3.1	28.3	146.4*	108.0	159.5*	127.3*	164.0*
Fc1ccc(CCNC(=S)Nc2ccc(F)c(Cl)c2)cc1	-1.0	-6.1	95.8	96.0	x	x	x
CC1(c2nnc(Cc3ccccc3)o2)CC(c2ccc(OC(F)(F)F)cc2)=NO1 (stereo not drawn)	-2.2	-0.4	x	104.0	x	x	x
SMILES	FXN GAA850 act	AHR activator	STAT3 act-1	ABCB6 inh 2	STAT3 act-2	NFkB act 2	STAT1 act
C/C(=N/Nc1nc(C)cc(-c2ccccc2)n1)c1ccco1	1.2	43.5	94.4	92.0	x	x	x
Cc1nn(-c2ccc(Cl)c(Cl)c2)c(=O)c2ccccc12	0.3	15.6	145.6*	97.0	138.0*	123.1*	134.2*
COc1ccccc1C(=O)NNC1=C(C(=O)C(F)(F)F)CCC1	0.2	16.1	150.3*	98.0	127.6	105.5	101.8
COc1ccc(/C=C/C(=O)NC(=S)Nc2cc([N+](=O)[O-])ccc2O)cc1OC	0.1	14.6	95.9	98.0	x	x	x
Cc1cc(C)n(/N=C/c2ccc(C(C)C)cc2)c(=O)c1C#N	2.5	-6.2	88.2	92.0	x	x	x
COc1cc(C2C(C#N)=C(N)Oc3cc4c(cc32)OCO4)cc(OC)c1OC (stereo not drawn)	-3.0	36.0	146.9*	99.0	118.4	162.1*	107.4
O=C(Cc1ccc(NC(=O)C2CCN(C(=O)C3CCCC3)CC2)cc1)Nc1ccc(C(=O)N2CCOCC2)cc1	0.5	x	x	87.0	x	x	x
O=C(O)CCCCCN1C(=O)C(O)=C(C(=O)/C=C/c2ccccc2)C1c1ccccc1[N+](=O)[O-] (stereo not drawn)	2.3	14.7	140.1*	101.0	145.1*	107.0	94.0
Cc1sc2nc(N)sc2c1C	0.5	28.0	162.2*	96.0	146.8*	104.8	90.7
CC1CCCN(S(=O)(=O)c2ccc(NC(=O)CNC3CCCC3)cc2)C1 (stereo not drawn)	-1.2	-1.9	x	99.0	x	x	x
O=C(NNC1=C(C(=O)C(F)(F)F)CCC1)c1ccccc1O	0.9	17.2	176.5*	118.0	148.2*	100.7	101.7
Cc1nc2cc(-c3cccc(F)c3)nn2c(N2CCN(C(=O)c3ccco3)CC2)c1C	3.9	19.5	136.7*	100.0	119.6	113.7	90.9
COc1ccccc1C1CC(=O)Nc2cc(C)c(C)cc21 (stereo not drawn)	-5.0	22.5	x	93.0	x	x	x
O=C(Nc1cccc(C(=O)O)c1)Nc1ccc2c(c1)OCO2	3.8	-5.7	x	90.0	x	x	x
Oc1oc(-c2ccccc2)nc1C=Nc1cccc2ccccc12	0.5	46.0	144.2*	97.0	128.9	106.1	97.2
Cc1nnc2c(N3CCN(C(=O)c4ccco4)CC3)nc3ccccc3n12	2.6	0.6	x	97.0	x	x	x
C=CCn1cccc(C(=O)Nc2ccc(C)c(C)c2)c1=O	4.2	22.4	x	98.0	x	x	x
CC(=O)c1sc2nc(-c3cccs3)cc(C(F)(F)F)c2c1N	-1.4	33.5	161.8*	i	145.8*	103.1	96.4

Screens (PubChem)
